Assays:
[1] = molecular target: T1, Peroxisome proliferator-activated receptor alpha (Homo sapiens) (UniProt Q07869); assay: Agonist activity at human recombinant PPARalpha at 50 uM by GAL4 transactivation assay relative to control; assay type: functional
T1 sequence (whole entry): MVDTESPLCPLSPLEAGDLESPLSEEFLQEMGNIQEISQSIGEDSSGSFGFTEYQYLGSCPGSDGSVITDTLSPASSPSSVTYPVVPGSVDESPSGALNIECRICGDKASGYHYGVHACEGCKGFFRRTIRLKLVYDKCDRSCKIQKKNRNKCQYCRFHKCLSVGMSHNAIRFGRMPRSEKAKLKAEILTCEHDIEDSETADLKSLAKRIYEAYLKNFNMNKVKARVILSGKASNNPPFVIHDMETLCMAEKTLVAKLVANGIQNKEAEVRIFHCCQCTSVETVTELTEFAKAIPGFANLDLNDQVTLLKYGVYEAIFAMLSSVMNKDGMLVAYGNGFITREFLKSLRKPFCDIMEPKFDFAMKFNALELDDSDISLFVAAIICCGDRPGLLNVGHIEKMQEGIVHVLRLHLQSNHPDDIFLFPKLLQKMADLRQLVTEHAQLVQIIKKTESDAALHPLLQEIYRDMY
How it was run: (§1)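 Cell-based transcription assay: cells transfected with a GAL4–PPAR chimeric receptor expression plasmid, with luciferase gene activation as the read-out. PPARα was tested at 50 µM against WY 14,643 as the reference. PPARγ was tested at 30 µM against rosiglitazone as the reference. Values are fold activation at the same concentration.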

[2] = molecular target: T2, Peroxisome proliferator-activated receptor gamma (Homo sapiens) (UniProt P37231); assay: Agonist activity at human recombinant PPARgamma at 30 uM by GAL4 transactivation assay relative to control; assay type: functional; how it was run: as §1
T2 sequence (whole entry): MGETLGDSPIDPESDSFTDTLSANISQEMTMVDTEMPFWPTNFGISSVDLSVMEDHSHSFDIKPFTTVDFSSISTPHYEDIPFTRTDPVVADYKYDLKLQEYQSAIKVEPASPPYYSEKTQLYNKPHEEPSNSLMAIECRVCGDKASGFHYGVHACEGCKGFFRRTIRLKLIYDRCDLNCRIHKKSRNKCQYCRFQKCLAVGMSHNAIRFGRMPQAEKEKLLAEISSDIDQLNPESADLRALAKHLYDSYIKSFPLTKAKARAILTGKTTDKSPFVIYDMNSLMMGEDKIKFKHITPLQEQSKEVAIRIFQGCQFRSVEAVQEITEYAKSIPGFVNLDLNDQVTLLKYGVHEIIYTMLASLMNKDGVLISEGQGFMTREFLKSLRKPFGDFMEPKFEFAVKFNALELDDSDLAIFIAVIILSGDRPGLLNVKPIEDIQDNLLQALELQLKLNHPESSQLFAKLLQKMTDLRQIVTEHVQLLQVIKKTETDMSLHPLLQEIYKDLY

| SMILES | Fold change [1] | Fold change [2] |
| --- | --- | --- |
| CCOC(=O)[C@H](Cc1ccc(OCCC(=O)Nc2ccccc2C(F)(F)F)cc1)NC(C)=O | 1 | 1.8 |
| CC(=O)N[C@@H](Cc1ccc(OCCOc2ccc(C(=O)c3ccc(Cl)cc3)cc2)cc1)C(=O)O | 4.6 | 2.4 |
| CN(CCOc1ccc(CC2SC(=O)NC2=O)cc1)c1ccccn1 (stereo not given) | – | 27.2 |
| CC(=O)N[C@@H](Cc1ccc(OCc2c3ccccc3cc3ccccc23)cc1)C(=O)O | 3.1 | 1.3 |
| CCN(CCOc1ccc(C[C@H](NC(C)=O)C(=O)O)cc1)c1cccc(C)c1 | 3.2 | 1.4 |
| CC(=O)N[C@@H](Cc1ccc(OCCC(=O)Nc2ccccc2C(F)(F)F)cc1)C(=O)O | 2.5 | 1.2 |
| CC(=O)N[C@@H](Cc1ccc(OCCn2c3ccccc3c3ccccc32)cc1)C(=O)O | 3.4 | 4.2 |
| COc1ccc(COc2ccc(C[C@H](NC(C)=O)C(=O)O)cc2)cc1 | 4.4 | 5.4 |

Other lines, results leading:

| Fold change [1] | Fold change [2] | SMILES |
| --- | --- | --- |
| 2.4 | 1.3 | CCOC(=O)[C@H](Cc1ccc(OCc2ccc(OC)cc2)cc1)NC(C)=O |
| 1.6 | 5.4 | CCOC(=O)[C@H](Cc1ccc(OCCn2c3ccccc3c3ccccc32)cc1)NC(C)=O |
| 4.2 | – | Cc1cccc(Nc2cc(Cl)nc(SCC(=O)O)n2)c1C |
| 3 | 1.9 | CC(=O)N[C@@H](Cc1ccc(OCc2ccc(Cl)cc2)cc1)C(=O)O |
| 2.3 | 0.8 | CCOC(=O)[C@H](Cc1ccc(OCc2c3ccccc3cc3ccccc23)cc1)NC(C)=O |
| 2 | 1 | CCOC(=O)[C@H](Cc1ccc(OCc2ccc(Cl)cc2)cc1)NC(C)=O |
| 3.3 | 0.9 | CCOC(=O)[C@H](Cc1ccc(OCCOc2ccc(C(=O)c3ccc(Cl)cc3)cc2)cc1)NC(C)=O |
| 2.9 | 1.1 | CCOC(=O)[C@H](Cc1ccc(OCCN(CC)c2cccc(C)c2)cc1)NC(C)=O |

— ChEMBL document CHEMBL1144585, “Synthesis and evaluation of N-acetyl-L-tyrosine based compounds as PPARalpha selective activators” (Eur J Med Chem, 2007)
